Test results taken from ChEMBL document CHEMBL5724801, “EUbOPEN Chemogenomics Library - Multiplex” (2024).
Where “and” joins values, the source holds several entries; their conditions need not be identical. Identical values can stand only once.

System: HEK-293T
Test: Multiplex assay against HEK293T
Assay type: toxicity, cell-based
Settings: human
In short: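 Values for tubulin, mitochondrial-mass and membrane-permeability phenotypes are per cents of cells with healthy nuclei. These cells were identified by CellPathfinder machine-learning gating of live cells that had been stained at seeding with Hoechst33342, BioTracker Green Microtubule Cytoskeleton Dye, MitoTracker Red and Annexin V Alexa Fluor 680 and imaged on a CQ1 microscope at 37°C and 5% CO2 after compound addition. The gating first set Hoechst high-intensity objects apart from normal cells, then split normal cells into healthy, pyknosed or fragmented nuclei, and pyknosed cells into mitotic or apoptotic.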

[1] = 12 h, 1 µM, compound concentration 1 uM
[2] = 12 h, 10 µM, compound concentration 10 uM
[3] = 24 h, 1 µM, compound concentration 1 uM
[4] = 24 h, 10 µM, compound concentration 10 uM
[5] = 48 h, 1 µM, compound concentration 1 uM
[6] = 48 h, 10 µM, compound concentration 10 uM

SMILES: COc1cccc2c1c(NS(=O)(=O)c1ccc(Cl)s1)nn2Cc1cccc(CNC(=O)C(C)(C)O)c1
- Population Apoptotic (%) [1]: 31% and 34%
- Population Fragmented Nuclei (%) [1]: 6% and 7%
- Population Healthy Nuclei (%) [1]: 82% and 77%
- Population Hoechst High Intensity Objects (%) [1]: 6% and 10%
- Population Membrane Permeable-Phenotype (%) [1]: 0%
- Population Mitochondria Different-Phenotype (%) [1]: 39% and 52%
- Population Mitotic Cells (%) [1]: 68% and 65%
- Population Normal (%) [1]: 93% and 89%
- Population Pyknosed Nuclei (%) [1]: 10% and 15%
- Population Tubulin-Different-Phenotype (%) [1]: 26% and 23%
- Total Cell Count [1]: 469 and 315
- Population Apoptotic (%) [2]: 42% and 35%
- Population Fragmented Nuclei (%) [2]: 6% and 5%
- Population Healthy Nuclei (%) [2]: 80% and 78%
- Population Hoechst High Intensity Objects (%) [2]: 7% and 11%
- Population Membrane Permeable-Phenotype (%) [2]: 0%
- Population Mitochondria Different-Phenotype (%) [2]: 51% and 69%
- Population Mitotic Cells (%) [2]: 57% and 65%
- Population Normal (%) [2]: 92% and 88%
- Population Pyknosed Nuclei (%) [2]: 12% and 16%
- Population Tubulin-Different-Phenotype (%) [2]: 38% and 33%
- Total Cell Count [2]: 356 and 280
- Population Apoptotic (%) [3]: 26% and 44%
- Population Fragmented Nuclei (%) [3]: 7% and 6%
- Population Healthy Nuclei (%) [3]: 81% and 84%
- Population Hoechst High Intensity Objects (%) [3]: 2% and 7%
- Population Membrane Permeable-Phenotype (%) [3]: 0%
- Population Mitochondria Different-Phenotype (%) [3]: 22% and 37%
- Population Mitotic Cells (%) [3]: 73% and 55%
- Population Normal (%) [3]: 97% and 92%
- Population Pyknosed Nuclei (%) [3]: 11% and 8%
- Population Tubulin-Different-Phenotype (%) [3]: 17% and 15%
- Total Cell Count [3]: 617 and 357
- Population Apoptotic (%) [4]: 40%
- Population Fragmented Nuclei (%) [4]: 10% and 9%
- Population Healthy Nuclei (%) [4]: 73% and 77%
- Population Hoechst High Intensity Objects (%) [4]: 5%
- Population Membrane Permeable-Phenotype (%) [4]: 0%
- Population Mitochondria Different-Phenotype (%) [4]: 34% and 46%
- Population Mitotic Cells (%) [4]: 60%
- Population Normal (%) [4]: 94%
- Population Pyknosed Nuclei (%) [4]: 16% and 12%
- Population Tubulin-Different-Phenotype (%) [4]: 23% and 22%
- Total Cell Count [4]: 462 and 384
- Population Apoptotic (%) [5]: 16% and 28%
- Population Fragmented Nuclei (%) [5]: 10% and 11%
- Population Healthy Nuclei (%) [5]: 83%
- Population Hoechst High Intensity Objects (%) [5]: 2%
- Population Membrane Permeable-Phenotype (%) [5]: 0% and 2%
- Population Mitochondria Different-Phenotype (%) [5]: 18% and 21%
- Population Mitotic Cells (%) [5]: 83% and 71%
- Population Normal (%) [5]: 97%
- Population Pyknosed Nuclei (%) [5]: 6% and 4%
- Population Tubulin-Different-Phenotype (%) [5]: 11% and 10%
- Total Cell Count [5]: 1062 and 591
- Population Apoptotic (%) [6]: 26% and 35%
- Population Fragmented Nuclei (%) [6]: 16% and 8%
- Population Healthy Nuclei (%) [6]: 72% and 83%
- Population Hoechst High Intensity Objects (%) [6]: 4%
- Population Membrane Permeable-Phenotype (%) [6]: 0%
- Population Mitochondria Different-Phenotype (%) [6]: 25% and 27%
- Population Mitotic Cells (%) [6]: 73% and 65%
- Population Normal (%) [6]: 95%
- Population Pyknosed Nuclei (%) [6]: 10% and 7%
- Population Tubulin-Different-Phenotype (%) [6]: 16% and 12%
- Total Cell Count [6]: 646 and 550

SMILES: CCOc1c2c(c(OCC)c3ncccc13)CN(c1ccc(CS(=O)(=O)NC(=O)Cc3ccccc3OC)cc1C)C2=O
- Population Apoptotic (%) [1]: 33% and 35%
- Population Fragmented Nuclei (%) [1]: 3% and 5%
- Population Healthy Nuclei (%) [1]: 81% and 82%
- Population Hoechst High Intensity Objects (%) [1]: 6% and 5%
- Population Membrane Permeable-Phenotype (%) [1]: 0%
- Population Mitochondria Different-Phenotype (%) [1]: 43% and 54%
- Population Mitotic Cells (%) [1]: 66% and 64%
- Population Normal (%) [1]: 93% and 94%
- Population Pyknosed Nuclei (%) [1]: 14% and 12%
- Population Tubulin-Different-Phenotype (%) [1]: 31% and 16%
- Total Cell Count [1]: 356 and 355
- Population Apoptotic (%) [2]: 45% and 53%
- Population Fragmented Nuclei (%) [2]: 9% and 7%
- Population Healthy Nuclei (%) [2]: 78% and 76%
- Population Hoechst High Intensity Objects (%) [2]: 4% and 9%
- Population Membrane Permeable-Phenotype (%) [2]: 0%
- Population Mitochondria Different-Phenotype (%) [2]: 49% and 72%
- Population Mitotic Cells (%) [2]: 54% and 46%
- Population Normal (%) [2]: 95% and 90%
- Population Pyknosed Nuclei (%) [2]: 12% and 16%
- Population Tubulin-Different-Phenotype (%) [2]: 34% and 29%
- Total Cell Count [2]: 367 and 362
- Population Apoptotic (%) [3]: 35% and 27%
- Population Fragmented Nuclei (%) [3]: 11% and 5%
- Population Healthy Nuclei (%) [3]: 73% and 85%
- Population Hoechst High Intensity Objects (%) [3]: 5% and 3%
- Population Membrane Permeable-Phenotype (%) [3]: 0%
- Population Mitochondria Different-Phenotype (%) [3]: 28% and 27%
- Population Mitotic Cells (%) [3]: 64% and 72%
- Population Normal (%) [3]: 94% and 96%
- Population Pyknosed Nuclei (%) [3]: 14% and 8%
- Population Tubulin-Different-Phenotype (%) [3]: 20% and 10%
- Total Cell Count [3]: 462 and 473
- Population Apoptotic (%) [4]: 18% and 32%
- Population Fragmented Nuclei (%) [4]: 10% and 8%
- Population Healthy Nuclei (%) [4]: 75% and 82%
- Population Hoechst High Intensity Objects (%) [4]: 4% and 8%
- Population Membrane Permeable-Phenotype (%) [4]: 0% and 1%
- Population Mitochondria Different-Phenotype (%) [4]: 36% and 49%
- Population Mitotic Cells (%) [4]: 81% and 67%
- Population Normal (%) [4]: 95% and 91%
- Population Pyknosed Nuclei (%) [4]: 14% and 9%
- Population Tubulin-Different-Phenotype (%) [4]: 28% and 17%
- Total Cell Count [4]: 446 and 481
- Population Apoptotic (%) [5]: 29% and 33%
- Population Fragmented Nuclei (%) [5]: 13% and 11%
- Population Healthy Nuclei (%) [5]: 79% and 83%
- Population Hoechst High Intensity Objects (%) [5]: 3% and 1%
- Population Membrane Permeable-Phenotype (%) [5]: 0%
- Population Mitochondria Different-Phenotype (%) [5]: 20% and 14%
- Population Mitotic Cells (%) [5]: 70% and 66%
- Population Normal (%) [5]: 96% and 98%
- Population Pyknosed Nuclei (%) [5]: 6% and 5%
- Population Tubulin-Different-Phenotype (%) [5]: 13% and 7%
- Total Cell Count [5]: 822 and 770
- Population Apoptotic (%) [6]: 41% and 33%
- Population Fragmented Nuclei (%) [6]: 13% and 12%
- Population Healthy Nuclei (%) [6]: 78% and 81%
- Population Hoechst High Intensity Objects (%) [6]: 4% and 3%
- Population Membrane Permeable-Phenotype (%) [6]: 1% and 0%
- Population Mitochondria Different-Phenotype (%) [6]: 32% and 22%
- Population Mitotic Cells (%) [6]: 58% and 66%
- Population Normal (%) [6]: 95% and 96%
- Population Pyknosed Nuclei (%) [6]: 8% and 6%
- Population Tubulin-Different-Phenotype (%) [6]: 16% and 11%
- Total Cell Count [6]: 631 and 724
